High-throughput results (PubChem BioAssay)
Rin1 Abl inh – inhibitors of human Rin1-Abl protein interaction | inhibition, % at 7.35 µM | P00519+Q13671 | TR-FRET Rin1/Abl binding, biochemical | actives 0.4% (n = 360,000); in the data active means inhibition above about 5%, passing the limit was not always enough
Target sequence (P00519 whole entry, looked up): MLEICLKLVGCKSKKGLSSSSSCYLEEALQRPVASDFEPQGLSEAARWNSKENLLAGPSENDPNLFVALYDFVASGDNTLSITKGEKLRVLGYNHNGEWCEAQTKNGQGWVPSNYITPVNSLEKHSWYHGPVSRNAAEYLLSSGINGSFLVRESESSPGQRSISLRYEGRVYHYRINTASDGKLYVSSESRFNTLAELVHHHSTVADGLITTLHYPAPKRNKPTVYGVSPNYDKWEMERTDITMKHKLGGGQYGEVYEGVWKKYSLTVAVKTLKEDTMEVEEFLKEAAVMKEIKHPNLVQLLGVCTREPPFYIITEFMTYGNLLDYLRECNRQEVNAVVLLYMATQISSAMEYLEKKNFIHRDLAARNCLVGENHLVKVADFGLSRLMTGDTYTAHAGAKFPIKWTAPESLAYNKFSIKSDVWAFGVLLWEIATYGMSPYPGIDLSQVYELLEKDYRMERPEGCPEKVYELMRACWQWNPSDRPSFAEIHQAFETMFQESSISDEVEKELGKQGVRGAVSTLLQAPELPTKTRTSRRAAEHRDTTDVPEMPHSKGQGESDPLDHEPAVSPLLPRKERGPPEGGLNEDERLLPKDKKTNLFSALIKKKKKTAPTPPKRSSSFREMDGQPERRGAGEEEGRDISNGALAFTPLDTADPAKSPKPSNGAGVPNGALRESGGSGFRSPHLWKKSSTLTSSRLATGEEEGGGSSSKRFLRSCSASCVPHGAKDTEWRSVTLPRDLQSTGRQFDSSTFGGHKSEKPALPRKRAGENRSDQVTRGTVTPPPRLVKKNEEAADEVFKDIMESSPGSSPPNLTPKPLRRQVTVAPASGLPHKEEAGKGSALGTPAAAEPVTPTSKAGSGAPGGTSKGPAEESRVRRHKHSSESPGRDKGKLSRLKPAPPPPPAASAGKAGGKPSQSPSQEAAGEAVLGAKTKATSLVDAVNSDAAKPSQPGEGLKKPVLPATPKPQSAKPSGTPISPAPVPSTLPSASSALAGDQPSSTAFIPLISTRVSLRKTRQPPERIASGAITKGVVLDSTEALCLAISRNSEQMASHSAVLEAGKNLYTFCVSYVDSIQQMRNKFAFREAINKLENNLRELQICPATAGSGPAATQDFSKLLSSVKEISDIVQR
Target sequence (Q13671 whole entry, looked up): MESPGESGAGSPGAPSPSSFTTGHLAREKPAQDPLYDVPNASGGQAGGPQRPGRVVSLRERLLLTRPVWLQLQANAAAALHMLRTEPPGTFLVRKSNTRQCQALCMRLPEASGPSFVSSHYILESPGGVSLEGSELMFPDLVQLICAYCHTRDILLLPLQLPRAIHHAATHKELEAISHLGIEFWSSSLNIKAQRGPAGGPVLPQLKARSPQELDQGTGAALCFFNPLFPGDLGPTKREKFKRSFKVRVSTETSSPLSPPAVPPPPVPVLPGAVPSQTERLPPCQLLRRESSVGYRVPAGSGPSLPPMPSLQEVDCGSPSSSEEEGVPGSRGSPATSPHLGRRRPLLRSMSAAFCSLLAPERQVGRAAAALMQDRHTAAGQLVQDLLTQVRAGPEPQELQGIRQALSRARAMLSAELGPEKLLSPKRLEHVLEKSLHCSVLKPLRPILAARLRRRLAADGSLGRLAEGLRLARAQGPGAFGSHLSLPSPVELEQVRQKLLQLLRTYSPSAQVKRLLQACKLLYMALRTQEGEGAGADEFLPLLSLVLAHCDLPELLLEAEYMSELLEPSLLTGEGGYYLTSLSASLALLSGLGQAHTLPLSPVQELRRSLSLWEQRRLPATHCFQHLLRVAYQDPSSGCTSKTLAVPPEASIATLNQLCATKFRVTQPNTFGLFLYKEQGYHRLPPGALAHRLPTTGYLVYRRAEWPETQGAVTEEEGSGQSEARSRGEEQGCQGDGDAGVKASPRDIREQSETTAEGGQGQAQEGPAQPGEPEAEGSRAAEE
TbMetRS inhib – Trypanosoma brucei MetRS inhibition | purified T. brucei MetRS, ATP depletion, Kinase-Glo luminescence | inhibition, % at 11.9 µM | actives 0.4% (n = 360,000) | AID 624268;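 active means inhibition above a per-plate cutoff of the control wells' mean inhibition plus 3 SD, cut at about 5.5% in these data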
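Dosing: 11.9 µM compound single dose, 0.9% DMSO; Assay system: purified T. brucei MetRS enzyme; Measured by: Kinase-Glo luciferase luminescence reporting remaining unconsumed ATP; Schedule: 15 min plus 2 h at 25 °C.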
NR1D1 modulator – modulates human Rev-erb alpha binding to DNA. P20393. activity, % at 10 µM. actives 0.79% (n = 370,000). Rev-erbα–FITC-DNA binding, fluorescence polarization, 90 min. AID 1259318;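 active means activity above about 14%, limit read from the data; passing the limit was not always enough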
PG9 binder – binds the HIV-1 gp120 antibody PG9; inhibition, % at 6.7 µM; TR-FRET gp120-PG9 antibody binding; actives 0.43% (n = 360,000); AID 624416; in the data active means inhibition above about 8.5%
PG9 binder conf – PG9 antibody binding, confirmed; shares compounds with PG9 binder; actives 90% (n = 1,500); TR-FRET PG9 antibody binding, biochemical; inhibition, % at 6.7 µM; AID 651571; in the data active means inhibition above about 9%
PGV04 Ab binding – PGV04 control antibody binding, counter-screen; shares compounds with PG9 binder; TR-FRET PGV04 antibody-gp120 binding, biochemical; inhibition, % at 6.7 µM; actives 95% (n = 1,500); AID 651604; in the data active means inhibition above about 9.5%
PG9 bind DR – PG9 antibody binding, dose response. shares compounds with PG9 binder. TR-FRET PG9 antibody-gp120 binding inhibition. IC50, µM. 95 tested, under 10 active. AID 651848; in the data active means IC50 below about 10 µM
PGV04 binding DR – binds control antibody PGV04 in PG9 counter-screen | shares compounds with PG9 binder | TR-FRET binding to control antibody PGV04 | IC50, µM | actives 20% (n = 95) | AID 651937
PG126 DR counter – binds control antibody PG126 in PG9 counter-screen; AID 651939; actives 20% (n = 95); IC50, µM; shares compounds with PG9 binder; TR-FRET binding to antibody PG126, counterscreen
Rev-erbA confirm – confirmation of modulators of human Rev-erb alpha DNA binding; shares compounds with NR1D1 modulator; Rev-erb alpha FITC-DNA binding, fluorescence polarization, 90 min; activation, % at 25 µM; actives 61% (n = 3,000);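 active means activation at or above a set limit, or at least 3 SD above the negative control mean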
RORg counter – affects RORgamma DNA binding in a Rev-erb alpha counter-screen; actives 8% (n = 910); purified RORgamma protein-FITC-DNA binding, fluorescence polarization; IC50, µM; shares compounds with NR1D1 modulator;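 active means Compounds whose fitted half-maximal concentration for disrupting protein-DNA binding is below 10 micromolar; the record names Rev-erb in its text, so the target is in doubt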
Of the large screens only hits and unclear results are named; the others gave an inactive call (follow-up assays come after a bar, where shown). The list is not random: actives were taken first. Their share in the collection is about 1.8%. Unless noted, no stated cut-off is given here; in the data, active means IC50 below about 9 µM; inactive means the rest.

Cc1ccc(NC(=O)Nc2nc3ccc(S(C)(=O)=O)cc3s2)cc1	NR1D1 modulator 19, PG9 binder 34 | PG9 binder conf 31 | PGV04 Ab binding 42 | Rev-erbA confirm inactive
CCOC(=O)c1c(N)sc(N)c1C(=O)OCC	none
CCOc1ccccc1NC(=O)CSC1=C(C#N)C(c2ccco2)C(C(=O)Nc2nc3ccccc3s2)=C(C)N1 (configuration not stated)	NR1D1 modulator 66.1 | Rev-erbA confirm 54.3 | RORg counter inactive
C=CCNC(=S)N1C[C@H]2CON(C)[C@H]2C[C@H]1c1ccccc1Br	none (no result: Rin1 Abl inh, TbMetRS inhib)
CC(=O)c1ccc(S(=O)(=O)Nc2cc3c(cc2C(C)=O)OCO3)cc1	none
COc1cc2c(cc1NC(=O)CN1CCN(S(=O)(=O)c3ccc(C)cc3)CC1)oc1ccccc12	NR1D1 modulator 27 | Rev-erbA confirm 19
COc1ccc(Nc2nc(C)nc3c2nnn3Cc2ccccc2Cl)c(OC)c1	NR1D1 modulator 21 | Rev-erbA confirm inactive
C1=C(c2cc3ccccc3cn2)CCCC1	none
Cc1cc2occ(CC(=O)N(C)CC(=O)Nc3ccccc3Br)c2cc1C	none
O=C(Cn1cnc2c(oc3nc4c(cc32)CCCC4)c1=O)Nc1cccc(Cl)c1	NR1D1 modulator 57, PG9 binder 9.1 | PG9 binder conf 26 | PGV04 Ab binding 25 | PG9 bind DR inactive | PGV04 binding DR inactive | PG126 DR counter inactive | Rev-erbA confirm inactive
CCC(C)n1c(=O)c(C(=O)Nc2ccccc2S(N)(=O)=O)c(O)c2ccccc21 (configuration not stated)	NR1D1 modulator 54, PG9 binder 14 | PG9 binder conf 14 | PGV04 Ab binding 23 | Rev-erbA confirm 31
COC(=O)[C@]12C[C@H](CC(=O)NCc3cccc4ccccc34)C(=O)N(CCc3ccc(OC)c(OC)c3)C1=C[C@H](COCc1ccccc1)O[C@@H]2C	none (no result: Rin1 Abl inh, TbMetRS inhib, PG9 binder)
NC(=O)c1ccccc1NC(=O)c1ccc2c(c1)OCO2	none
O=C(C(=O)N1CCN(C(=O)c2cccs2)CC1)c1cccc(C(F)(F)F)c1	none (no result: Rin1 Abl inh, TbMetRS inhib)
Cc1c(N/C=C/C(=O)C(F)(F)F)c(=O)n(-c2ccccc2)n1C	none
Cc1cccc(NC(=O)CSc2nc(C)c(CC(=O)c3ccc(Br)cc3)c(C)c2C#N)c1C	NR1D1 modulator 82, PG9 binder 9.2 | PG9 binder conf 21 | PGV04 Ab binding 30 | Rev-erbA confirm 31
Cc1ccc(Cl)cc1NC(=O)Cn1cc(C(F)(F)F)cc(Cl)c1=O	none
N#Cc1c(-c2cccs2)cc(C2CC2)nc1SCC(N)=O	NR1D1 modulator 52, PG9 binder 8.7 | PG9 binder conf 18 | PGV04 Ab binding 27 | Rev-erbA confirm 47 | RORg counter inactive
COC(=O)[C@]12C[C@H](CC(=O)NCCCCc3ccccc3)C(=O)N(Cc3cccc4ccccc34)C1=C[C@H](C(C)(C)C)O[C@@H]2C	none (no result: Rin1 Abl inh, TbMetRS inhib, PG9 binder)
N#CCCSC(=S)C1CCCC1=N (configuration not stated)	none
CC(C)c1ccc(-c2cc(C(=O)N3CCOCC3)c3cc(Br)ccc3n2)cc1	NR1D1 modulator 63, PG9 binder 17 | PG9 binder conf 30 | PGV04 Ab binding 36 | Rev-erbA confirm 28
COC(=O)Nc1ccc(S(=O)(=O)NC2CCCCC2)cc1	none
CN(C(=O)CCN1C(=O)S/C(=C\c2ccccc2)C1=O)C1CCS(=O)(=O)C1 (configuration not stated)	none
Oc1ccc(Br)cc1C1Nc2ccccc2S1 (configuration not stated)	NR1D1 modulator 152, PG9 binder 25 | PG9 binder conf 21 | PGV04 Ab binding 44 | Rev-erbA confirm 89 | RORg counter inactive
Cc1nc(SCC(=O)Nc2ccc(F)cc2)c(C#N)c(C)c1CC(=O)c1ccc(Br)cc1	NR1D1 modulator 70, PG9 binder 8.7 | PG9 binder conf 26 | PGV04 Ab binding 35 | Rev-erbA confirm inactive
Cc1cccc(C(=O)Nc2nc3ccc(S(C)(=O)=O)cc3s2)c1	NR1D1 modulator 36, PG9 binder 34 | PG9 binder conf 15 | PGV04 Ab binding 38 | Rev-erbA confirm 22
Cc1ccc2nc(SCC(=O)Nc3ccc4sc(C)nc4c3)c(C#N)cc2c1	NR1D1 modulator 73, PG9 binder 33 | PG9 binder conf 30 | PGV04 Ab binding 54 | Rev-erbA confirm 71 | RORg counter inactive
COc1ccc(NC(=O)C[C@H]2C(=O)N(c3ccccc3)C[C@@H]2CSC)cc1	none
COc1ccc(C2=NN(C(=O)CSc3ncccn3)C(c3ccc(C)cc3)C2)cc1 (configuration not stated)	none
COc1ccc(-n2nc(C(=O)NCC(=O)N3CCN(c4cccc(Cl)c4)CC3)c3ccccc3c2=O)c(OC)c1	NR1D1 modulator 31.4 | Rev-erbA confirm inactive
COc1ccc(OCCSc2nc3ccccc3c(=O)[nH]2)cc1	NR1D1 modulator 29, PG9 binder 58 | PG9 binder conf 53 | PGV04 Ab binding 66 | Rev-erbA confirm 21
Cc1ccc(C(=O)Nc2nc3ccc(S(C)(=O)=O)cc3s2)cc1C	NR1D1 modulator 26, PG9 binder 21 | PG9 binder conf 32 | PGV04 Ab binding 51 | Rev-erbA confirm 21
Cc1cc(C)nc(SCc2nnc(SCC(=O)Nc3nccs3)n2C)n1	none
CCOc1ccc(-c2nc(-c3ccncc3)no2)cc1OCC	none
Cc1ccc2nc3c(cc(C(=O)NC4CCS(=O)(=O)C4)n3Cc3ccccc3)c(=O)n2c1 (configuration not stated)	NR1D1 modulator 26, PG9 binder 23 | PG9 binder conf 20 | PGV04 Ab binding 31 | Rev-erbA confirm inactive
O=C(COc1ncnc2ccc(Br)cc12)NCc1ccc2c(c1)OCO2	NR1D1 modulator 58, PG9 binder 41 | PG9 binder conf 40 | PGV04 Ab binding 59 | Rev-erbA confirm 50 | RORg counter inactive
COc1ccc(C(=O)Nc2nc3ccc(S(C)(=O)=O)cc3s2)cc1OC	NR1D1 modulator 30, PG9 binder 22 | PG9 binder conf 28 | PGV04 Ab binding 40 | Rev-erbA confirm 25
CCc1ccc(NC(=O)CSc2nc(=O)n(CCN(C)C)c3c2CCCC3)cc1	none
